# Screening results: PubChem, Broad Institute
# A selection: hits, their analogues and other compounds. The true share with any hit is near 4.3%.
# CAL PDZ FP-1 – human CAL PDZ-peptide interaction inhibition; Q9HD26; purified CAL PDZ, TMR-peptide fluorescence polarization, 1 h; inhibition, % at 20 µM; 330,000 compounds, 0.02% hits;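 active means highest replicate inhibition of at least 40%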
#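 Material: tagged CAL PDZ protein CerCALP, purified; buffer or medium: sodium phosphate/NaCl buffer pH 7.4 with TCEP, IgG, Thesit; also added: fluorescent TMR peptide probe; schedule: 1 h incubation at room temperature before polarization reading; technique: fluorescence polarization from S- and P-plane intensities, G-factor corrected; control set: unlabelled peptide and DMSO controls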
# CAL PDZ FP-2 – blocks peptide binding to the human CAL PDZ domain; purified CAL PDZ, TMR-peptide fluorescence polarization, 1 h; inhibition, % at 24.9 µM; 300,000 compounds, 0.92% hits; AID 602252;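 active means mean inhibition of at least 30% with at least half of replicates also reaching 30%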
# DYRK1A inh – Dyrk1A (rat) kinase inhibition; ADP-Glo luminescence, NFATc1 peptide; inhibition, % at 12.5 µM; Q63470; 310,000 compounds, 0.43% hits; AID 504441; in the data active means inhibition above about 50%
# ALR inh – blocks human ALR sulfhydryl oxidase activity | inhibition, % (test concentration not listed) | 290,000 compounds, 3.8% hits | P55789 | purified ALR, DTT oxidation, H2O2 HRP-luminol luminescence;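 active means mean replicate inhibition above about 79%, with every replicate also reaching it, limit read from the data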
# Rtt109 Vps75 – C. albicans Rtt109 histone acetyltransferase inhibition. 330,000 compounds, 0.16% hits. purified Rtt109/Vps75, ThioGlo CoA-SH fluorescence, 4 h. AID 540336. Q5AAJ8. inhibition, % at 34.9 µM;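 active means inhibition of at least 50% in every replicate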
# Target sequence (Q5AAJ8 whole entry, looked up): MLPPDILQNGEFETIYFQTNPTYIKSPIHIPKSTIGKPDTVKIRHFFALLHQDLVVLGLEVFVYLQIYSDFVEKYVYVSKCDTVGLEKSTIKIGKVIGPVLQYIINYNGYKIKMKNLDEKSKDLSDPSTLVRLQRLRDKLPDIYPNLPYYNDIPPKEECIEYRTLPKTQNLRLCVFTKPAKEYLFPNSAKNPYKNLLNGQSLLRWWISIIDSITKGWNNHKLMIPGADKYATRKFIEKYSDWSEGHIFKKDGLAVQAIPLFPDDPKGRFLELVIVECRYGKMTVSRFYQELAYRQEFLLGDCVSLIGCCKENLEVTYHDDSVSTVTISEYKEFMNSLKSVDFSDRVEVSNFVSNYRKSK
# Hits are given with their value; . = inactive; / = no result shown.
SMILES,CAL PDZ FP-1,CAL PDZ FP-2,DYRK1A inh,ALR inh,Rtt109 Vps75
CCc1ccc(S(=O)(=O)NC2CCCCNC2=O)cc1 (centres undefined),.,.,.,/,.
CCCn1c(N)c(C(=O)CN2CCN(S(=O)(=O)c3cccc(Cl)c3)CC2)c(=O)[nH]c1=O,.,.,.,.,.
CC1(c2ccc(O)cc2)NC(=O)N(c2ccccc2)N1 (centres undefined),.,.,.,98,.
Cc1cc(C)nc(NS(=O)(=O)c2ccc(NC(=O)NC3CCCCC3)cc2)n1,.,/,.,98.4,.
Cc1ccc(NC(=O)c2cccs2)cc1NC(=O)c1cccnc1,.,105,.,.,.
Nc1ccc2oc(-c3cccs3)nc2c1,.,.,.,98,.
N#C/C(=C\c1ccc(O)c(O)c1)C(=O)c1ccc(O)c(O)c1,.,.,.,99.7,.
CCOC(=O)C(Cc1ccccc1)C(=O)Nc1nccs1 (centres undefined),.,.,.,.,.
CCC(=O)N(C)CCc1cc2c(c(OC)c1/C=N/Nc1ccc(C(=O)O)cc1)OCO2,.,.,.,99,.
CCOC(=O)N1CCC(NC(=O)c2ccc3snnc3c2)CC1,.,/,.,97.9,.
Cc1cccc(N2C(S)=C(C#N)C(=O)NC2c2ccco2)c1 (centres undefined),.,/,.,.,.
COc1ccc(N2CCN(CC(=O)Nc3cccc(S(=O)(=O)N4CCOCC4)c3)CC2)cc1,.,.,.,78,.
COc1ccccc1N1C(=O)CC(Sc2n[nH]c(-c3cccc(C)c3)n2)C1=O (centres undefined),.,.,.,99,.
CCOc1ccc(C2C(C(C)=O)=C(O)C(=O)N2CCc2c[nH]c3ccccc23)cc1 (centres undefined),.,.,.,.,.
C=CCOC(=O)C1=C(C)NC(SCC(=O)Nc2ccc(C)c(Cl)c2)=C(C#N)C1c1ccco1 (centres undefined),/,.,.,98,.
O=c1cc(C(F)(F)F)nc(SC/C=C/c2ccccc2)[nH]1,.,/,.,78.2,.
O=C(NNC(=S)NC(=O)c1cccnc1)c1ccc(F)cc1,.,.,.,98,.
C[C@@H]1CC=C[C@H]2[C@H]1C(=O)N(Cc1ccccc1)[C@H]2c1ccc(F)c(-c2ccc(N(C)C)cc2)c1,.,.,.,/,.
Cc1ccc(S(=O)(=O)N2CCN(C(=O)COC(=O)CNC(=O)c3ccc(Cl)cc3Cl)CC2)c(C)c1,.,/,.,/,.
COc1ccc(C(C(=O)Nc2ccc(C(C)C)cc2)N(C)C(=O)c2ccc(=O)[nH]c2)cc1 (centres undefined),.,.,.,.,.
CCC(C)NC(=O)CSc1c2c(nc3ccccc13)CCCC2 (centres undefined),.,.,.,.,.
CCC(CC)c1nnc(NC(=O)C23CC4CC(CC(NC(C)=O)(C4)C2)C3)s1,.,.,.,.,.
CC(C)CC(=O)Nc1cccc(C(C)O)c1 (centres undefined),/,/,/,.,/
CC1(C)Cc2cccc(OCC(=O)Nc3cccnc3Cl)c2O1,.,.,.,.,.
CCOC(=O)Cc1cc(=O)c2c(=O)n(-c3ccccc3)[nH]c2[nH]1,.,/,.,77.9,.
SMILES,CAL PDZ FP-1,CAL PDZ FP-2,DYRK1A inh,ALR inh,Rtt109 Vps75
O=C(O)c1nc(-c2ccccc2)n(-c2cccc(C(F)(F)F)c2)n1,.,.,.,.,.
O=C(NCC(=O)N1CCN(c2ccccc2)CC1)c1cccs1,.,.,.,96,.
CCS(=O)CCSc1nc2ccccc2s1 (centres undefined),.,.,.,99.3,.
O=C1CCC(=O)N1c1ccc(-c2nc3ccccc3s2)cc1,.,.,.,.,52.1
CC(C)[C@H](NC(=O)c1ccccc1Cl)C(=O)Nc1ccc(S(=O)(=O)Nc2nccs2)cc1,.,.,/,.,.
CCOC(=O)C1CCN(c2nc(C)cc(C)c2C#N)CC1,.,.,.,/,.
CC(C)CCNC(=O)NC(=O)COC(=O)/C=C/c1cccc([N+](=O)[O-])c1,.,37,/,.,.
O=C(COC(=O)c1nn(CCO)c(=O)c2ccccc12)Nc1ccc(Cl)c(Cl)c1,.,/,.,.,.
O=C(NC1CC2CCCC(C1)N2C(=S)NCCc1ccccc1)C1CC1 (centres undefined),.,.,.,.,.
CN(C)c1ccccc1C(=O)N1CCCC(Nc2ccc(F)cc2)C1 (centres undefined),.,.,/,99,.
CCN(CC)c1ccc(N=CN2CCOCC2)cc1,.,/,.,98,.
O=C(O)c1ccc(-n2c(-c3cc(-c4ccco4)[nH]n3)n[nH]c2=S)cc1,.,.,.,95.5,.
